Compounds with a hit are over-represented: about 1.9% of the library has one in this group of screens.
SENP1 inh: inhibitors of human SENP1 SUMO protease catalytic domain; Q9P0U3; recombinant SENP1 catalytic domain, CyPet-SUMO1-YPet FRET cleavage; inhibition, % at 10 µM; 360,000 tested, 0.21% active; AID 624204;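 active = inhibition at least 30% at 10 µM, raw YFP signal under a set limit, fluorescence ratio 0.5 to 1.5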
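Compound: 10 µM single point, 0.5% DMSO; Test system: hSENP1 catalytic domain, recombinant; Timing: 50 min reaction at room temperature; Technique: FRET, CFP and YFP emission; Control set: no-enzyme wells low, DMSO-plus-enzyme wells high control.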
ADAM10 inh: ADAM10 inhibition, QFRET primary screen | O14672 | recombinant ADAM10, EDANS/DABCYL FRET peptide cleavage, 3 h | inhibition, % at 7 µM | 370,000 tested, 0.62% active | AID 720582;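 active = inhibition above a per-campaign cutoff equal to the mean of compounds falling between control-based bounds plus 3 SD, cut at about 20% in these data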
FAS-TE inh: inhibitors of human fatty acid synthase thioesterase domain; inhibition, % at 15 µM; recombinant FAS-TE, OMFH fluorogenic substrate, fluorescence endpoint; 360,000 tested, 0.67% active; P49327;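 active = compounds whose normalised, plate-corrected inhibition of enzyme fluorescence in the single-dose primary screen is 50% or more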
ADAM17 inh: ADAM17 inhibition, QFRET primary screen; P78536; recombinant ADAM17, EDANS/DABCYL FRET peptide cleavage; inhibition, % at 6.95 µM; 370,000 tested, 0.83% active;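 active = inhibition above the mean of compounds lying between control limits plus 3 SD, set per campaign, cut at about 8.5% in these data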
ADAM10 confirm: confirmation of inhibitors of human ADAM10; shares compounds with ADAM10 inh; inhibition, % at 6.95 µM; AID 743208; ADAM10 QFRET peptide cleavage, EDANS fluorescence; 2,100 tested, 1% active;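 active = inhibition above about 20% chosen separately for each screening run, limit read from the data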
ADAM17 counter: ADAM17 inhibition, counter-screen for ADAM10 exosite hits | shares compounds with ADAM10 inh | ADAM17 QFRET peptide cleavage, EDANS fluorescence | inhibition, % at 6.95 µM | 2,100 tested, 0.5% active;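 active = mean triplicate inhibition above the solvent-only control wells' mean plus 3 SD, cut at about 12% in these data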
ADAM10 ctr: ADAM10 inhibition, counter-screen for ADAM17 exosite hits | inhibition, % at 6.95 µM | shares compounds with ADAM17 inh | 2,900 tested, 47% active | recombinant ADAM10, EDANS/DABCYL FRET peptide cleavage, 3 h;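 active = mean inhibition over the triplicate runs exceeds the activity threshold set in the earlier primary screen, cut at about 20% in these data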
ADAM17 confirm: human ADAM17 inhibition, confirmation; shares compounds with ADAM17 inh; recombinant ADAM17, EDANS/DABCYL QFRET peptide cleavage; inhibition, % at 6.95 µM; 2,900 tested, 65% active;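 active = mean inhibition across replicates above the hit cutoff set in the primary screen, cut at about 8.5% in these data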
Hits are given with their value.

Screening Cc1nc2cc(NS(=O)(=O)c3ccccc3F)ccc2s1 returned SENP1 inh inactive, ADAM10 inh inactive, FAS-TE inh inactive and ADAM17 inh inactive.
Screening C[C@@H]1CCCCO[C@@H](CN(C)S(=O)(=O)c2ccc(F)cc2)[C@@H](C)CN([C@H](C)CO)C(=O)c2cc(NC(=O)c3ccccc3)ccc2O1 returned SENP1 inh inactive, ADAM10 inh inactive, FAS-TE inh inactive and ADAM17 inh inactive.
`CC(=O)Nc1ccc(OCC(C)CN2CCC(C(O)(c3ccccc3)c3ccccc3)CC2)cc1` (configuration not stated) gave ADAM10 inh inactive and ADAM17 inh inactive.
COC(=O)CCC(=O)N1C2=NC3=C(C(=O)N(Cc4ccc5c(c4)OCO5)C3=O)C3N(C)c4ccccc4[C@]23C[C@H]1CO (some centres not stated) was read as ADAM10 inh inactive and ADAM17 inh inactive.
Screening Cc1ccc(SCC2(O)CCN(S(=O)(=O)c3ccc(Cl)cc3)CC2)cc1 returned SENP1 inh inactive, ADAM10 inh 29.4, FAS-TE inh inactive, ADAM17 inh 16.9, ADAM10 confirm inactive, ADAM17 counter inactive, ADAM10 ctr 27.6 and ADAM17 confirm 15.7.
O=C(OC12CCCN(C1)/C(=C/c1cccc(Cl)c1)C2)c1ccccc1 (configuration not stated) was read as ADAM10 inh inactive and ADAM17 inh inactive.
CC(C)(C)c1ccc(-c2cc(-c3ccccc3O)[nH]n2)cc1 was read as SENP1 inh inactive, ADAM10 inh 33.9, FAS-TE inh inactive, ADAM17 inh 16.5, ADAM10 confirm inactive, ADAM17 counter inactive, ADAM10 ctr 22.0 and ADAM17 confirm 10.6.
For CCc1cccc(CC)c1NC(=O)COC(=O)CC1c2ccccc2CCN1S(=O)(=O)c1ccc(F)cc1 (configuration not stated) the results were SENP1 inh inactive, ADAM10 inh 23.0, FAS-TE inh inactive, ADAM17 inh 14.0, ADAM10 confirm inactive, ADAM17 counter inactive, ADAM10 ctr inactive and ADAM17 confirm inactive.
`O=C(Nc1ccc(S(=O)(=O)NCCc2ccccc2)cc1)c1ccc(Br)o1` gave SENP1 inh inactive, ADAM10 inh 20.6, FAS-TE inh inactive, ADAM17 inh inactive, ADAM10 confirm inactive and ADAM17 counter inactive.
For CCC/C=N/Nc1nc2ccccc2s1 the results were SENP1 inh inactive, ADAM10 inh 25.1, FAS-TE inh inactive, ADAM17 inh inactive, ADAM10 confirm inactive and ADAM17 counter inactive.
Screening CC(=O)Nn1cc2c(c1-c1ccccc1)c(=O)n(C)c(=O)n2C returned SENP1 inh inactive, ADAM10 inh inactive, FAS-TE inh inactive and ADAM17 inh inactive.
`COc1ccc(-c2cc(C(=O)NN=Cc3ccc(C)s3)[nH]n2)cc1` gave ADAM10 inh inactive and ADAM17 inh inactive.
Cc1cccc(OCCCSc2nc3ccccc3[nH]2)c1 was read as SENP1 inh inactive, ADAM10 inh 21.2, FAS-TE inh inactive, ADAM17 inh 10.1, ADAM10 confirm inactive, ADAM17 counter inactive, ADAM10 ctr inactive and ADAM17 confirm 9.8.
For COc1ccc(N2C(=O)CSC23C(=O)N2c4c(cccc43)C(C)=CC2(C)C)cc1 (configuration not stated) the results were SENP1 inh inactive, ADAM10 inh 22.5, FAS-TE inh inactive, ADAM17 inh inactive, ADAM10 confirm inactive and ADAM17 counter inactive.
`CCN(CC)C(=O)CN1C(=O)C2CCCCN2C(=O)c2ccccc21` (configuration not stated) gave ADAM10 inh inactive and ADAM17 inh inactive.
O=C(/C=C/C=C/c1ccccc1)CC1(O)C(=O)N(CCc2ccccc2)c2ccccc21 (configuration not stated) was read as SENP1 inh inactive, ADAM10 inh 20.8, FAS-TE inh inactive, ADAM17 inh 9.3, ADAM10 confirm inactive, ADAM17 counter inactive, ADAM10 ctr 36.2 and ADAM17 confirm 18.8.
Screening CCC(=O)N(Cc1ccco1)c1nc(C(=O)Nc2ccc(Cl)cc2)c(C)s1 returned SENP1 inh inactive, ADAM10 inh 21.7, FAS-TE inh inactive, ADAM17 inh 10.8, ADAM10 confirm inactive, ADAM17 counter inactive, ADAM10 ctr 32.2 and ADAM17 confirm 17.2.
`CC(C)c1c(C(=O)N/N=C/c2cccc3ccccc23)nnn1-c1nonc1N` gave SENP1 inh inactive, ADAM10 inh 20.4, FAS-TE inh inactive, ADAM17 inh 10.0, ADAM10 confirm inactive, ADAM17 counter inactive, ADAM10 ctr 26.8 and ADAM17 confirm 19.9.
Screening Cc1cc(C)cc(NS(=O)(=O)c2ccc(NC(=S)NC(=O)c3ccc(Br)o3)cc2)c1 returned SENP1 inh inactive, ADAM10 inh 20.5, FAS-TE inh inactive, ADAM17 inh 10.6, ADAM10 confirm inactive, ADAM17 counter inactive, ADAM10 ctr 29.1 and ADAM17 confirm 13.9.
For C=CC[C@H](CC(=O)N(CCO)Cc1ccccc1)C(=O)N[C@H](COC(=O)[C@@H](CC=C)Cc1ccc(F)cc1)Cc1ccccc1 the results were SENP1 inh inactive, ADAM10 inh 20.7, FAS-TE inh inactive, ADAM17 inh 10.8, ADAM10 confirm inactive, ADAM17 counter inactive, ADAM10 ctr 24.9 and ADAM17 confirm 15.7.
For C[C@@H]1CN([C@H](C)CO)S(=O)(=O)c2ccc(Br)cc2O[C@@H]1CN(C)C(=O)Nc1ccc(C(F)(F)F)cc1 the results were SENP1 inh inactive, ADAM10 inh inactive, FAS-TE inh inactive and ADAM17 inh inactive.
`CC(O/N=C/c1ccccc1OC(F)F)C(=O)Nc1cccc(S(=O)(=O)N2CCOCC2)c1` (configuration not stated) gave SENP1 inh inactive, ADAM10 inh 19.8, FAS-TE inh inactive, ADAM17 inh 10.1, ADAM10 confirm inactive, ADAM17 counter inactive, ADAM10 ctr inactive and ADAM17 confirm inactive.
O=C(NNC(=O)c1cc(-c2ccccc2)nc2ccccc12)Nc1cccc(Cl)c1 was read as SENP1 inh inactive, ADAM10 inh 24.9, FAS-TE inh inactive, ADAM17 inh 10.2, ADAM10 confirm inactive, ADAM17 counter inactive, ADAM10 ctr 31.1 and ADAM17 confirm 21.0.

Compound activity as filed in PubChem BioAssay.
